# Compound activity from PubChem.
# LYPLA1 counter: blocks human lysophospholipase 1, a PME1 counter-screen; O75608; recombinant LYPLA1, FP-Rh probe fluorescence polarization; inhibition, % at 5.9 µM; hit rate 0.16% among 320,000; AID 2174;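 active means inhibition above the mean of all tested compounds plus 3 SD, set per campaign, cut at about 14% in these data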;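 further: inhibitors block serine hydrolase probe labeling of LYPLA1 so polarization falls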
# LYPLA2 inh: LYPLA2 (human) inhibition in PME1 counter-screen; O95372; recombinant LYPLA2, FP-Rh probe fluorescence polarization; inhibition, % at 5.9 µM; hit rate 0.38% among 320,000; AID 2177;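 active means inhibition above the screen-wide mean plus 3 SD, limit set per campaign, cut at about 26% in these data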
# Target sequence (O95372 whole entry, looked up): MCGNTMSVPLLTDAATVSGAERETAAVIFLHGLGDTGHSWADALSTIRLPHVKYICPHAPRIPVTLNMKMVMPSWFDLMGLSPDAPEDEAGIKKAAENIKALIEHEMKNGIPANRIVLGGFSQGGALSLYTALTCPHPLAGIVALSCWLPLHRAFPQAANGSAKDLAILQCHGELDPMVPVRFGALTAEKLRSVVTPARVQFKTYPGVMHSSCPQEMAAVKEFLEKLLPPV
# procasp7 counter: counter-screen: procaspase-7 (human) activation; recombinant procaspase-7, Ac-DEVD-pNA absorbance 405 nm; D23A/D198A/D206A triple mutant, cannot self-cleave; scale: DMSO 0, 5 µM enzyme 100; activation, % at 8.5 µM; hit rate 0.093% among 330,000; P55210;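 active means percent activation above the screen-wide mean plus 3 SD, cut at about 25% in these data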
# Target sequence (P55210 whole entry D23A/D198A/D206A): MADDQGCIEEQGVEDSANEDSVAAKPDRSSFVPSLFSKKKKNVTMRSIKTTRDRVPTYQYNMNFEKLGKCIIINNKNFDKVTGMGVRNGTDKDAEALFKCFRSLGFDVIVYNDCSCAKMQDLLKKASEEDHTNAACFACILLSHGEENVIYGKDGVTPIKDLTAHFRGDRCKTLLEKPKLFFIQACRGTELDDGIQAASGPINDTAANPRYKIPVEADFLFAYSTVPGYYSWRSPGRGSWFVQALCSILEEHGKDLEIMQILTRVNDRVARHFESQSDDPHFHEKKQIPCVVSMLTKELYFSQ
#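 Assay system – Uncleavable procaspase-7 mutant enzyme · Quantity – 2 µM procaspase-7 mutant as dispensed · Times – 1 h preincubation, 2 h reaction · Dosing – single nominal 8.5 µM compound dose, 0.8% DMSO final · Buffer or medium – Zinc-free 50 mM HEPES buffer, pH 7.4, with NaCl and Triton X-100 · Detection – Epi-absorbance of released pNA at 405 nm, two timepoints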
# PME-1 inh: blocks human protein phosphatase methylesterase 1. hit rate 0.53% among 320,000. Q9Y570. recombinant PME-1, FP-Rh probe fluorescence polarization. AID 2130. inhibition, % at 5.9 µM;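 active means inhibition above the campaign mean of all compounds plus 3 SD, cut at about 26% in these data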;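 further: competitive labeling of PME-1 active site by serine hydrolase directed probe; inhibitors block probe labeling so polarization falls and inhibition rises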
# proCasp3 act: activates human procaspase-3 | P42574 | recombinant procaspase-3 D3A, Ac-DEVD-pNA absorbance 405 nm | activation, % at 8.5 µM | hit rate 0.11% among 330,000;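 active means activation above the mean of all tested compounds plus 3 SD, cut at about 21% in these data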
#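 material = Procaspase-3 D3A mutant | probe or stimulus = Ac-DEVD-pNA | compound = single dose, 8.5 µM nominal compound, 0.8% DMSO | timing = 1 h preincubation, 2 h reaction | measured by = 405 nm absorbance of p-nitroaniline, reads at 0 and 120 min | benchmarks = DMSO-only low control, 5 µM PC-3 D3A high control | repeats = singlicate, each compound tested once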
# Fam108B inh: blocks mouse Fam108B hydrolase in RBBP9 counter-screen. recombinant Fam108B, FP-Rh probe fluorescence polarization. inhibition, % at 9.51 µM. hit rate 0.33% among 300,000;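 active means inhibition above the screen mean inhibition plus 3 SD, computed separately per campaign, cut at about 18% in these data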;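 further: inhibitors lower polarization as less probe binds the enzyme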
# LYPLA1 conf: counter-screen for PME1 inhibitors: confirmation of human LYPLA1 inhibitors; inhibition, % at 5.9 µM; recombinant LYPLA1, FP-Rh probe fluorescence polarization; hit rate 69% among 480; shares compounds with LYPLA1 counter;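 active means mean inhibition across replicates above the hit cutoff set in the primary screen, cut at about 15% in these data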;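 further: loss of FP-Rh probe labeling of LYPLA1 seen as lower polarization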
# A number is an active result; . = inactive; / = no result given; + = active, no number. A selection: hits, their analogues and other compounds. The true share with any hit is near 1%.
SMILES,LYPLA1 counter,LYPLA2 inh,procasp7 counter,PME-1 inh,proCasp3 act,Fam108B inh,LYPLA1 conf
O=C1C(Cc2c[nH]c3ccccc23)NC(=S)N1Cc1ccccc1 (stereo not given),38,.,.,.,.,.,.
O=C(NNC(=O)c1cc(Cl)ccc1[N+](=O)[O-])c1csc(N2CCOCC2)n1,.,.,.,.,.,.,/
Cc1cc(C)c2c(N)c(C(=O)Nc3ncc(C)s3)sc2n1,28,.,.,.,.,.,21
COCCn1c(=O)[nH]c2cc(C(=O)N3CCN(c4cccc(Cl)c4)CC3)ccc2c1=O,52,.,.,.,.,.,.
COCCn1c(C)c(C)c(S(=O)(=O)c2ccccc2)c1N,16,.,.,.,.,.,.
COc1ccccc1/C=N/NC(=O)c1cc2c(ccc3ccccc32)o1,.,.,.,.,.,.,/
CSc1nc(N)c(C#N)c(-c2ccc(Cl)cc2)c1C#N,.,.,.,.,.,.,/
CSC(=NC#N)N1CCN(c2ccc(Cl)cc2)CC1,17,.,.,.,.,.,19
Cc1c(C#N)c(N)nc2c3c(sc12)NC(=O)CC3c1ccc(Cl)cc1 (stereo not given),.,.,.,.,.,.,/
O=C(CN1CCN(C(=O)c2ccco2)CC1)Nc1cc(Cl)ccc1Cl,82,.,.,.,.,.,85
COc1cc(NC(=O)CSc2ncnc3sc4c(c23)CCC(C)C4)c(C(=O)O)cc1OC (stereo not given),.,.,.,.,.,.,/
CCOC(=O)Cc1csc(NC(=O)c2cccnc2)n1,.,.,.,.,.,.,/
COC(=O)c1ccc(COc2ccccc2/C=C(\C#N)C(=O)Nc2ccc(C)cc2C)cc1,16,.,.,.,.,.,.
COc1ccc(N2CCN(c3oc(-c4ccco4)nc3C#N)CC2)cc1,.,.,.,.,.,.,/
O=C(NCc1n[nH]c(=S)n1-c1cccc(C(F)(F)F)c1)c1ccco1,.,.,.,.,.,.,/
Cc1noc(NS(=O)(=O)c2ccc(NC(=O)Nc3ccc(Cl)c(Cl)c3)cc2)c1C,35,.,.,51,.,.,.
O=C1c2cc(CO)cc(O)c2C(=O)c2c(O[C@@H]3OC(CO)[C@@H](O)[C@@H](O)[C@@H]3O)cccc21 (stereo not given in full),.,.,.,.,.,.,/
COc1ccc(CNC(=O)C(c2ccco2)N(C(=O)c2snc(C(N)=O)c2N)c2cccc(OC)c2)cc1 (stereo not given),.,.,.,.,.,.,/
Cc1ccsc1C1Nc2ccc3ncccc3c2C2=C1C(=O)CC(C)(C)C2 (stereo not given),16,.,.,.,.,.,.
C#CCN1c2ccccc2Sc2cccnc21,17,.,.,29,.,.,.
O=C(CN1CCN(C(=O)c2ccccc2)CC1)Nc1cc(S(=O)(=O)N2CCCC2)ccc1Cl,78,.,.,.,.,/,81
O=C(O)c1ccc2c(c1)C1C=CCC1C(c1ccncc1)N2 (stereo not given),.,.,.,.,.,.,/
C/C(=C\c1ccccc1F)C1Nc2cccc3cccc(c23)N1,.,.,.,.,.,/,/
COc1cc(OC)cc(-c2c(-c3cccs3)c3cc(-c4ccc(OC)c(OC)c4)ccc3n2C)c1,.,.,.,.,.,/,/
CCN(c1ccc(NC(=O)c2ccc(N3CCCC3=O)cc2)cc1)C(C)C,16,.,.,.,.,.,17
SMILES,LYPLA1 counter,LYPLA2 inh,procasp7 counter,PME-1 inh,proCasp3 act,Fam108B inh,LYPLA1 conf
CCOC(=O)NC(=O)/C(C#N)=C\Nc1sccc1C(=O)OC,20,31,.,.,.,.,.
O=C(Nc1c2c(nn1-c1ccccc1)CS(=O)C2)c1ccc2c(c1)OCO2 (stereo not given),.,.,.,.,.,.,/
C[C@@H](C(=O)OCC(=O)c1ccc(F)c(F)c1)N1C(=O)C2CCCCC2C1=O (stereo not given in full),/,/,.,/,.,/,/
Cn1c(=O)[nH]c2nnc(-c3ccc(Cl)c(Cl)c3)nc2c1=O,14,.,.,.,.,.,24
O=C(N1CCOCC1)n1cnc2ccccc21,.,.,.,.,.,.,/
O=C(NCCc1nc2ccccc2[nH]1)/C(=C/c1ccc2c(c1)OCO2)NC(=O)c1ccc(Cl)cc1Cl,.,.,.,.,.,.,/
CCCN(Cc1cc2cc(C)ccc2[nH]c1=O)C(=O)c1cccc([N+](=O)[O-])c1,.,.,.,.,.,.,/
COc1cc(NC(=O)Cn2ncc3c2-c2ccccc2OC3)cc(OC)c1OC,20,.,.,.,.,.,.
CCCCc1ccc(C2C3=C(CC(C)(C)CC3=O)NC3=C2C(=O)c2ccccc23)cc1 (stereo not given),.,.,.,.,.,.,/
O=C(CCNS(=O)(=O)c1cccs1)N1CCN(c2cccc(Cl)c2)CC1,.,.,.,.,.,.,/
COc1ccccc1C(=O)NCC(=O)N=Nc1c(O)n(C(C)C)c2ccccc12,20,.,.,.,.,.,27
CCOc1ccccc1NC(=O)C1CCCN(S(=O)(=O)c2ccc3c(c2)C(C)(C)C(=O)N3C)C1 (stereo not given),.,.,.,.,.,.,/
CS(=O)(=O)N1CCN=C1SCc1ccc([N+](=O)[O-])cc1,+,.,.,.,.,.,.
Cc1noc(NS(=O)(=O)c2ccc(N/C=C\C(=O)c3ccc(Br)cc3)cc2)c1C,16,.,.,.,.,.,34
CCN(CC)S(=O)(=O)c1cccc(-c2nnc(SCCOc3ccccc3C)o2)c1,29,.,.,.,.,.,34
COc1ccc(OC)c(NC(=O)C2CCC(CNc3c(N4CCC(C)CC4)c(=O)c3=O)CC2)c1 (stereo not given),45,.,.,.,.,.,44
Cc1ccc(CNC(=O)C2CCN(S(=O)(=O)c3ccc4c(c3)CC(C)N4C(=O)C3CCC3)CC2)o1 (stereo not given),16,.,.,.,.,.,19
Cc1cc2oc(C(=O)Nc3ccc(S(=O)(=O)Nc4onc(C)c4C)cc3)cc(=O)c2cc1Cl,20,.,.,.,.,.,22
C/C(=N/NC(=O)c1cc2ccccc2cc1O)C1C(=O)c2ccccc2C1=O,63,.,.,79,.,75,57
CC1(C)C(/C=C/C=C/C=C/C=C2\N(CCCCS(=O)(=O)O)c3ccc4ccccc4c3C2(C)C)=[N+](CCCCS(=O)(=O)[O-])c2ccc3ccccc3c21,.,.,.,.,.,.,/
COc1ccc2[nH]c(C(=O)N3CCC(CO)(Cc4cccc(C(F)(F)F)c4)CC3)c(C)c2c1,19,.,.,.,.,.,26
CC(C)(C)OC(=O)N1CC=C2C(C#N)=C(N)C(C#N)(C#N)C(c3cccs3)C2C1 (stereo not given),.,.,.,.,.,.,/
CCOC(=O)c1c(NC(=O)CN2CCOCC2)sc(C(=O)NC)c1C,.,.,.,.,.,.,/
